Converted amounts (≈) assume the structure as drawn. The source made the active and inactive calls. The calls are words filed in the database; no cut-off is given here.
Legend:
Format in all cases: functional
Pseudomonas aeruginosa = experiment: Antibacterial activity against Pseudomonas aeruginosa NCIB 950 after 24 hrs by agar well diffusion method
Outline: (§1)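 Agar well diffusion. Clinical isolates were first checked for viability, then grown in nutrient broth for 8 h at 37 °C. About 0.2 ml of broth culture was mixed into 18 ml molten diagnostic sensitivity test agar cooled to 45 °C and poured into plates. Compounds in DMSO went into bored wells, with streptomycin as reference. Plates stood 1 h for diffusion, then were incubated upright at 37 °C for 24 h. Clear inhibition zones were read in mm.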

Bacillus anthracis [1] = experiment: Antibacterial activity against Bacillus anthracis after 72 hrs
Shigella dysenteriae [2] = experiment: Antibacterial activity against Shigella dysenteriae after 24 hrs by agar well diffusion method
Escherichia coli [3] = experiment: Antibacterial activity against Escherichia coli NCIB 86 after 72 hrs; details: NCIB 86, 72 h
Outline: (§2)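 MIC by the Russell and Furr method, run on selected Gram-positive and Gram-negative strains. Once the agar had set and its surface had dried, nutrient agar plates were streaked with overnight broth cultures. They were incubated at 37 °C for up to 72 h and scored for presence or absence of growth.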

Staphylococcus aureus [4] = experiment: Antibacterial activity against Staphylococcus aureus NCIB 8588 after 24 hrs by agar well diffusion method; outline: as §1
Klebsiella pneumoniae [5] = experiment: Antibacterial activity against Klebsiella pneumoniae NCIB 418 after 72 hrs; details: NCIB 418, 72 h; outline: as §2
Escherichia coli [6] = experiment: Antibacterial activity against Escherichia coli NCIB 86 after 24 hrs by agar well diffusion method; outline: as §1
Shigella dysenteriae [7] = experiment: Antibacterial activity against Shigella dysenteriae after 72 hrs
Outline: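 MIC by agar dilution: compound-containing nutrient agar was set and surface-dried, then streaked with overnight broth culture of the clinical isolate. Incubated at 37 °C for up to 72 h and scored for presence or absence of growth. Streptomycin was the reference.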

Bacillus cereus [8] = experiment: Antibacterial activity against Bacillus cereus NCIB 6349 after 24 hrs by agar well diffusion method; outline: as §1
Bacillus anthracis [9] = experiment: Antibacterial activity against Bacillus anthracis after 24 hrs by agar well diffusion method
[10] = system: Geobacillus stearothermophilus; experiment: Antibacterial activity against Bacillus stearothermophilus NCIB 8222 after 72 hrs; details: NCIB 8222, 72 h; outline: as §2
Pseudomonas fluorescens = experiment: Antibacterial activity against Pseudomonas fluorescens NCIB 3756 after 24 hrs by agar well diffusion method; outline: as §1
Staphylococcus aureus [11] = experiment: Antibacterial activity against Staphylococcus aureus NCIB 8588 after 72 hrs; details: NCIB 8588, 72 h; outline: as §2
Bacillus subtilis [12] = experiment: Antibacterial activity against Bacillus subtilis NCIB 3610 after 72 hrs; details: NCIB 3610, 72 h; outline: as §2
[13] = system: Geobacillus stearothermophilus; experiment: Antibacterial activity against Bacillus stearothermophilus NCIB 8222 after 24 hrs by agar well diffusion method; outline: as §1
Candida albicans = experiment: Antifungal activity against Candida albicans after 3 days by agar well diffusion method
Bacillus subtilis [14] = experiment: Antibacterial activity against Bacillus subtilis NCIB 3610 after 24 hrs by agar well diffusion method; outline: as §1
Klebsiella pneumoniae [15] = experiment: Antibacterial activity against Klebsiella pneumoniae NCIB 418 after 24 hrs by agar well diffusion method; outline: as §1
Bacillus cereus [16] = experiment: Antibacterial activity against Bacillus cereus NCIB 6349 after 72 hrs; details: NCIB 6349, 72 h; outline: as §2

## CC12CCC(C/C1=N\Nc1nc3ccccc3[nH]c1=O)C2(C)C (stereo unspecified)
Pseudomonas aeruginosa
  inhibition zone (IZ): 13 mm
Bacillus anthracis [1]
  MIC: 125 µg/mL (≈ 403 µM)
Shigella dysenteriae [2]
  inhibition zone (IZ): 0 mm
Escherichia coli [3]
  MIC: 15.6 µg/mL (≈ 50.3 µM)
Staphylococcus aureus [4]
  inhibition zone (IZ): 11 mm
Klebsiella pneumoniae [5]
  MIC: 31.3 µg/mL (≈ 101 µM)
Escherichia coli [6]
  inhibition zone (IZ): 18 mm
Shigella dysenteriae [7]
  MIC: inactive
Bacillus cereus [8]
  inhibition zone (IZ): 10 mm
Bacillus anthracis [9]
  inhibition zone (IZ): 5 mm
[10]
  MIC: 31.3 µg/mL (≈ 101 µM)
Pseudomonas fluorescens
  inhibition zone (IZ): 0 mm
Staphylococcus aureus [11]
  MIC: 62.5 µg/mL (≈ 201 µM)
Bacillus subtilis [12]
  MIC: 15.6 µg/mL (≈ 50.3 µM)
[13]
  inhibition zone (IZ): 14 mm
Candida albicans
  inhibition zone (IZ): 21 mm
Bacillus subtilis [14]
  inhibition zone (IZ): 16 mm
Klebsiella pneumoniae [15]
  inhibition zone (IZ): 16 mm
Bacillus cereus [16]
  MIC: 62.5 µg/mL (≈ 201 µM)

## Cc1ccc2c(c1)/C(=N/Nc1nc3ccccc3[nH]c1=O)C(=O)N2
Pseudomonas aeruginosa
  inhibition zone (IZ): 0 mm
Bacillus anthracis [1]
  MIC: inactive
Shigella dysenteriae [2]
  inhibition zone (IZ): 14 mm
Escherichia coli [3]
  MIC: 31.3 µg/mL (≈ 98 µM)
Staphylococcus aureus [4]
  inhibition zone (IZ): 19 mm
Klebsiella pneumoniae [5]
  MIC: 15.6 µg/mL (≈ 48.9 µM)
Escherichia coli [6]
  inhibition zone (IZ): 14 mm
Shigella dysenteriae [7]
  MIC: 31.3 µg/mL (≈ 98 µM)
Bacillus cereus [8]
  inhibition zone (IZ): 10 mm
Bacillus anthracis [9]
  inhibition zone (IZ): 0 mm
[10]
  MIC: 62.5 µg/mL (≈ 196 µM)
Pseudomonas fluorescens
  inhibition zone (IZ): 0 mm
Staphylococcus aureus [11]
  MIC: 15.6 µg/mL (≈ 48.9 µM)
Bacillus subtilis [12]
  MIC: 31.3 µg/mL (≈ 98 µM)
[13]
  inhibition zone (IZ): 13 mm
Candida albicans
  inhibition zone (IZ): 30 mm
Bacillus subtilis [14]
  inhibition zone (IZ): 15 mm
Klebsiella pneumoniae [15]
  inhibition zone (IZ): 17 mm
Bacillus cereus [16]
  MIC: 62.5 µg/mL (≈ 196 µM)

## O=c1[nH]c2ccccc2nc1NN=C1CCCCC1
Pseudomonas aeruginosa
  inhibition zone (IZ): 0 mm
Bacillus anthracis [1]
  MIC: inactive
Shigella dysenteriae [2]
  inhibition zone (IZ): 10 mm
Escherichia coli [3]
  MIC: 62.5 µg/mL (≈ 244 µM)
Staphylococcus aureus [4]
  inhibition zone (IZ): 19 mm
Klebsiella pneumoniae [5]
  MIC: 15.6 µg/mL (≈ 60.9 µM)
Escherichia coli [6]
  inhibition zone (IZ): 11 mm
Shigella dysenteriae [7]
  MIC: 125 µg/mL (≈ 488 µM)
Bacillus cereus [8]
  inhibition zone (IZ): 25 mm
Bacillus anthracis [9]
  inhibition zone (IZ): 0 mm
[10]
  MIC: 31.3 µg/mL (≈ 122 µM)
Pseudomonas fluorescens
  inhibition zone (IZ): 12 mm
Staphylococcus aureus [11]
  MIC: 15.6 µg/mL (≈ 60.9 µM)
Bacillus subtilis [12]
  MIC: 31.3 µg/mL (≈ 122 µM)
[13]
  inhibition zone (IZ): 15 mm
Candida albicans
  inhibition zone (IZ): 21 mm
Bacillus subtilis [14]
  inhibition zone (IZ): 16 mm
Klebsiella pneumoniae [15]
  inhibition zone (IZ): 17 mm
Bacillus cereus [16]
  MIC: 15.6 µg/mL (≈ 60.9 µM)

## CC1CCCC/C1=N\Nc1nc2ccccc2[nH]c1=O (stereo unspecified)
Pseudomonas aeruginosa
  inhibition zone (IZ): 0 mm
Bacillus anthracis [1]
  MIC: 15.6 µg/mL (≈ 57.7 µM)
Shigella dysenteriae [2]
  inhibition zone (IZ): 0 mm
Escherichia coli [3]
  MIC: 31.3 µg/mL (≈ 116 µM)
Staphylococcus aureus [4]
  inhibition zone (IZ): 19 mm
Klebsiella pneumoniae [5]
  MIC: 7.8 µg/mL (≈ 28.9 µM)
Escherichia coli [6]
  inhibition zone (IZ): 12 mm
Shigella dysenteriae [7]
  MIC: inactive
Bacillus cereus [8]
  inhibition zone (IZ): 13 mm
Bacillus anthracis [9]
  inhibition zone (IZ): 16 mm
[10]
  MIC: 7.8 µg/mL (≈ 28.9 µM)
Pseudomonas fluorescens
  inhibition zone (IZ): 13 mm
Staphylococcus aureus [11]
  MIC: 7.8 µg/mL (≈ 28.9 µM)
Bacillus subtilis [12]
  MIC: 62.5 µg/mL (≈ 231 µM)
[13]
  inhibition zone (IZ): 25 mm
Candida albicans
  inhibition zone (IZ): 14 mm
Bacillus subtilis [14]
  inhibition zone (IZ): 12 mm
Klebsiella pneumoniae [15]
  inhibition zone (IZ): 15 mm
Bacillus cereus [16]
  MIC: 15.6 µg/mL (≈ 57.7 µM)
